pIC50: −log10 of the molar value.
How the values were obtained:
[1] = target: T1, Inhibitor of nuclear factor kappa-B kinase subunit beta (Homo sapiens, UniProt O14920); test: Inhibition of human IKKbeta using ERLLDDRHDSGLDSMKDEE as substrate after 60 mins in presence of ATP by ADP-Glo kinase assay
T1 sequence (O14920 whole entry): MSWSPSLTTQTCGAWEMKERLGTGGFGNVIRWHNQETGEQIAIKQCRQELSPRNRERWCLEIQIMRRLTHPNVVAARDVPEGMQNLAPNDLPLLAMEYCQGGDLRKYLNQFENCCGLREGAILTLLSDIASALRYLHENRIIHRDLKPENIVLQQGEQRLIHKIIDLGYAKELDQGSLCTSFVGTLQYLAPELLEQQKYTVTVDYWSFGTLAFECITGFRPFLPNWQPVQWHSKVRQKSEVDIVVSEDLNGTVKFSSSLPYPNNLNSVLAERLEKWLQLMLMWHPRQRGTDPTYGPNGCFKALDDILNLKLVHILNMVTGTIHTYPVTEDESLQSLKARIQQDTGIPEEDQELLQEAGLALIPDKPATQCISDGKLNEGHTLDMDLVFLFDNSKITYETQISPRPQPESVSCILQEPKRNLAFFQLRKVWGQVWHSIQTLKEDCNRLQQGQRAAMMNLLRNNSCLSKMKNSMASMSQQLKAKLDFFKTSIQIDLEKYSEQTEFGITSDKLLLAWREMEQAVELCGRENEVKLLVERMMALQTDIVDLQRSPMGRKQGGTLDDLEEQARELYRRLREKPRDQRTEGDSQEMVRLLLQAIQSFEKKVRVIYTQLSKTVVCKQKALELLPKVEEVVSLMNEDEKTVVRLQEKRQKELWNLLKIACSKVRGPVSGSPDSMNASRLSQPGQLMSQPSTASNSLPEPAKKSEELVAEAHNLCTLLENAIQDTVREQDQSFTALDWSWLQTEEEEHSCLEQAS

[2] = target: T1, Inhibitor of nuclear factor kappa-B kinase subunit beta; test: Inhibition of IKK-beta in human Jurkat cells assessed as reduction in TNFalpha-stimulated IkBalpha degradation preincubated for 60 mins followed by TNFalpha stimulation for 20 mins by immunoblot analysis; format: cell-based
MDA-MB-231 [3] = test: Inhibition of constitutively activated canonical NF-kB signaling pathway in human MDA-MB-231 cells assessed as residual activity at 10 uM after 24 hrs by luciferase reporter gene assay relative to control; format: cell-based
How it was run: (§1)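 MDA-MB-231 cells (constitutive NF-κB) nucleofected with 3 µg of NF-κB-RE firefly luciferase plus TK-Renilla plasmids (10:1), then cultured 24 h. Compound added for a further 6 h or 24 h, without stimulus. Firefly/Renilla ratio expressed as % of DMSO-treated control; mean ± SD of three independent experiments.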

MDA-MB-231 [4] = test: Inhibition of constitutively activated canonical NF-kB signaling pathway in human MDA-MB-231 cells assessed as residual activity at 10 uM after 6 hrs by luciferase reporter gene assay relative to control; format: cell-based; how it was run: as §1
MDA-MB-231 [5] = test: Antiproliferative activity against human MDA-MB-231 cells assessed as DNA content after 72 hrs by Hoechst 33258 staining based fluorescence assay; format: functional, cell-based; conditions: MDA-MB-231, 72 h
How it was run: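 MDA-MB-231 cells (5 x 10³/well) grown in DMEM with 10% FBS and exposed to 0.001 - 200 µM compound or DMSO vehicle for 72 h. Cells were washed with PBS and lysed in 0.02% SDS in SSC buffer for 1 h at 37 °C. Hoechst 33258 (1 µg/mL) was then added and fluorescence read at ex 355/em 460 nm. IC50 taken by nonlinear regression; mean ± SD of three independent experiments.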

[6] = target: T2, Inhibitor of nuclear factor kappa-B kinase subunit epsilon (Homo sapiens, UniProt Q14164); test: Inhibition of human IKKepsilon using ERLLDDRHDSGLDSMKDEE as substrate after 60 mins in presence of ATP by ADP-Glo kinase assay
T2 sequence (Q14164 whole entry): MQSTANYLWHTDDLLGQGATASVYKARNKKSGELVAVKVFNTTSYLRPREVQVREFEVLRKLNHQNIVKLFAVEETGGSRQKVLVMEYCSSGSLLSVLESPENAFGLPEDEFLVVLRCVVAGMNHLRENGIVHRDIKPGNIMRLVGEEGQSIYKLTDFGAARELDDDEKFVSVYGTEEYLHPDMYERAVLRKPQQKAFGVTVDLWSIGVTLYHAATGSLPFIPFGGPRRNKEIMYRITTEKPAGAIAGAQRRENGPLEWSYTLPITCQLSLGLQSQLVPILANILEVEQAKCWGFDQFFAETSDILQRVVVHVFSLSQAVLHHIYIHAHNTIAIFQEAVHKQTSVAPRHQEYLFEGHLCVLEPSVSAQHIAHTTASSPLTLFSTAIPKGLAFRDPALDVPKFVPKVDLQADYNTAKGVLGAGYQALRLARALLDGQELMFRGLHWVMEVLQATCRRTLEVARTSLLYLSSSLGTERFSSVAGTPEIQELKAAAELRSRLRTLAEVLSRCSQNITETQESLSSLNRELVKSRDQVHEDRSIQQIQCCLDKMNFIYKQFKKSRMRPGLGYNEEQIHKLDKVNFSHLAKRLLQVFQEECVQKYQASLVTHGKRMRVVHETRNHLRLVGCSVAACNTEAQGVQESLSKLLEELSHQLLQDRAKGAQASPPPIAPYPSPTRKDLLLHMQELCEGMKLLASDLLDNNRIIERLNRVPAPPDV

Jurkat = test: Inhibition of TNFalpha-activated canonical NF-kB signaling pathway in human Jurkat cells assessed as residual activity at 1 uM after 6 hrs by luciferase reporter gene assay relative to control; format: cell-based
How it was run: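 Jurkat cells nucleofected with 3 µg of NF-κB-RE firefly luciferase and TK-Renilla plasmids (10:1), then cultured 24 h at 37 °C. Compound added for a further 6 h, with TNFα in the last 20 min. Firefly luminescence normalized to Renilla and expressed as % of DMSO+TNFα control; mean ± SD of three experiments.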

Structure (SMILES) | pIC50 [1] | pIC50 [2] | Activity (MDA-MB-231 [3]) [%] | Activity (MDA-MB-231 [4]) [%] | pIC50 (MDA-MB-231 [5]) | pIC50 [6] | Activity (Jurkat) [%]
O=C(Nc1cc(C(F)(F)F)cc(C(F)(F)F)c1)c1nsnc1O | < 4.00 | 6.84 | 63 | 96.1 | 5.89 | < 4.00 | 15.9
O=C(Nc1cc(C(F)(F)F)cc(C(F)(F)F)c1)c1cc(Cl)ccc1O [IMD-0354] | < 4.00 | 6.66 | 58.3 | 99 | 6.19 | < 4.00 | 23.5
